One test has as its system Bacillus subtilis. Description: In vitro antibacterial activity against Bacillis subtilis (06A001), and minimum inhibitory concentration was determined. The format is functional. A digest of the protocol:
(§1)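 Broth dilution MIC determination, done per a previously described procedure. Each value is the mean of two determinations.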

Another test has as its system Enterococcus faecalis. Description: In vitro antibacterial activity against Streptococcus faecalis (02A006), and minimum inhibitory concentration was determined. In kind it is functional. The gist of the method:
as §1

In another test the test system is Pasteurella multocida. Briefly: In vitro antibacterial activity against Pasteurella multocida (59A0001), and minimum inhibitory concentration was determined. The format is functional. The gist of the method:
as §1

Test [1] concerns Neisseria sicca. Briefly: In vitro antibacterial activity against Neisseria sicca (66C000), and minimum inhibitory concentration was determined.
For test [2], the system named is Staphylococcus aureus. Briefly: In vitro for antibacterial activity against Staphylococcus aureus (01A111), and minimum inhibitory concentration was determined. The format is functional. The gist of the method:
as §1

Test [3] relates to Escherichia coli. Description: In vitro antibacterial activity against Escherichia coli (51A125), and minimum inhibitory concentration was determined. In kind it is functional. A digest of the protocol: as §1
The test system of a further test is Streptococcus pyogenes. Briefly: In vitro antibacterial activity against Streptococcus pyogenes (02C203), and minimum inhibitory concentration was determined. The format is functional. A digest of the protocol:
as §1

Another test has as its system Streptococcus pneumoniae. Description: In vitro antibacterial activity against Streptococcus pneumoniae (02J012), and minimum inhibitory concentration was determined. The format is functional. A digest of the protocol:
as §1

For test [4], the system named is Staphylococcus aureus. Description: In vitro for antibacterial activity against Staphylococcus aureus (01A400), and minimum inhibitory concentration was determined. In kind it is functional. A digest of the protocol:
as §1

In test [5] the test system is Staphylococcus aureus. Description: In vitro antibacterial activity against Staphylococcus aureus (01A052), and minimum inhibitory concentration was determined. The format is functional. A digest of the protocol: as §1
Test [6] deals with Staphylococcus aureus. Briefly: In vitro antibacterial activity against Staphylococcus aureus (01A005), and minimum inhibitory concentration was determined. The format is functional. The gist of the method:
as §1

The test system of test [7] is Escherichia coli. Description: In vitro antibacterial activity against Escherichia coli (51A470), and minimum inhibitory concentration was determined. In kind it is functional. The gist of the method:
as §1

The test system of test [8] is Neisseria sicca. Description: In vitro antibacterial activity against Neisseria sicca (66C000), and minimum inhibitory concentration was determined. The format is functional. A digest of the protocol:
as §1

In test [9] the test system is Escherichia coli. Briefly: In vitro antibacterial activity against Escherichia coli (51A125), and minimum inhibitory concentration was determined.

This passage reports MIC results from ChEMBL document CHEMBL1122104, “Ring contraction of oleandrose on the macrolide antibiotic oleandomycin with [(Methoxycarbonyl)sulfamoyl]triethylammonium hydroxide inner salt” (1982).

Take `C=CC1O[C@@H](O[C@@H]2C(C)C(=O)O[C@H](C)[C@H](C)C(OC(C)=O)C(C)C(=O)[C@]3(CO3)C[C@H](C)[C@H](OC3OC(C)CC(N(C)C)[C@H]3O)[C@H]2C)C[C@@H]1OC` (some centres undefined): the MIC against Bacillus subtilis is on record as 1.56; in the test with Enterococcus faecalis, 12.5; with Pasteurella multocida it was 50; against Neisseria sicca [1] it was 6.25; against Staphylococcus aureus [2], 0.78; with Escherichia coli [3], above 800. In addition, the MIC with Streptococcus pyogenes was 0.39; in the test with Streptococcus pneumoniae it was below 0.01; in the test on Staphylococcus aureus [4] it was 25; against Staphylococcus aureus [5], 6.25; in the test on Staphylococcus aureus [6] it was 3.12; against Escherichia coli [7] it was 50.

For the molecule `COC1CC(O[C@@H]2C(C)C(=O)O[C@H](C)[C@H](C)C(OC(C)=O)C(C)C(=O)[C@]3(CO3)C[C@H](C)[C@H](OC3OC(C)CC(N(C)C)[C@H]3O)[C@H]2C)OC(C)[C@@H]1O` (some centres undefined), the MIC was found to be 1.56 in the test on Neisseria sicca [8]; 0.78 against Bacillus subtilis; 1.56 with Enterococcus faecalis; 6.25 in the test on Pasteurella multocida; 0.78 in the test with Staphylococcus aureus [2]; 400 with Escherichia coli [9]. In addition, the MIC with Streptococcus pyogenes is recorded as 0.1; against Streptococcus pneumoniae, below 0.01; against Staphylococcus aureus [4] it was 1.56; with Staphylococcus aureus [5] it was 0.39; in the test with Staphylococcus aureus [6], 0.39; against Escherichia coli [7], 6.25.
